The values below come from ChEMBL document CHEMBL1137499, “A new opioid designed multiple ligand derived from the micro opioid agonist endomorphin-2 and the delta opioid antagonist pharmacophore Dmt-Tic” (Bioorg Med Chem, 2007).

SMILES strings stand for the structures. Numbered stars: 1 amine (or outer) side, 2 acyl side, 3 side chain; on linkers, the order of the positions; unused ones are H or OH. Square brackets hold non-standard residues; d marks the D form. Peptide text beside a SMILES is read from it. ξ: configuration not given here. Dmt = Cc1cc(O)cc(C)c1C[C@H](N)C(=O)O; Ethylenediamine = C(CN[*:2])N[*:1]; ξTic = O=C(O)C1Cc2ccccc2CN1

The species named for experiment [1] is Rattus norvegicus. Description: Selectivity for mu-opioid receptor over delta opiod receptor in Sprague-Dawley rat brain P2 synaptosome membrane. The format is tissue-based.
In experiment [2] the target is Mu-type opioid receptor (Cavia porcellus, UniProt P97266). In words: Agonist activity at mu-opioid receptor in Hartley guinea pig ileum assessed as inhibition of electrically-stimulated muscle contraction. The class given is functional, tissue-based. The method, boiled down:
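Myenteric plexus longitudinal muscle strips (2-3 cm) from small intestine of male Hartley guinea pigs, held in organ baths of balanced salt solution, pH 7.5. Inhibition of electrically evoked contraction was measured. IC50 (nM) was read from dose-response curves, with dermorphin as internal standard. Values are means ± SE of five or six separate assays.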

In experiment [3] the target is Delta-type opioid receptor (Rattus norvegicus, UniProt P33533). In words: Displacement of [3H]deltorphin 2 from delta-opioid receptor in Sprague-Dawley rat brain P2 synaptosome membrane. The format is tissue-based. An outline of the steps: (§1)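 Competition binding at equilibrium, 2.5 h at room temperature (23 °C), on rat brain P2 synaptosomes. Filters were soaked in 0.1% polyethylenimine and washed three times with ice-cold buffered BSA. Duplicate assays used 5-8 doses and 3-5 independent membrane preparations. Ki was derived by Cheng-Prusoff; means ± SE.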
Chain of Delta-type opioid receptor (P33533 whole entry): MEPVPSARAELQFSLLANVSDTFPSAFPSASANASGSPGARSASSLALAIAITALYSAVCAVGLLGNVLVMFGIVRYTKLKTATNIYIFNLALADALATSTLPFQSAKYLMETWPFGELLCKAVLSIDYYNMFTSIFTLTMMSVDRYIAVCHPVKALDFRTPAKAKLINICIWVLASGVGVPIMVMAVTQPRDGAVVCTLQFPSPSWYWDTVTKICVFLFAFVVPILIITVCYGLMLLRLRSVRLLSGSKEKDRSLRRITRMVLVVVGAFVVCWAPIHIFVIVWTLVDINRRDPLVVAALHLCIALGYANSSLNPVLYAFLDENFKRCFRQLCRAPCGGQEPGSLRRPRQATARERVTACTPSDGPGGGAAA

The target of experiment [4] is Mu-type opioid receptor (Rattus norvegicus, UniProt P33535). Description: Displacement of [3H]DAMGO from mu-opioid receptor in Sprague-Dawley rat brain P2 synaptosome membrane. The class given is tissue-based. An outline of the steps:
as §1
(Displacement assays read how much labelled ligand stays bound in the presence of the test substance.)

For experiment [5], the species on record is Rattus norvegicus. In words: Selectivity for delta-opioid receptor over mu opiod receptor in Sprague-Dawley rat brain P2 synaptosome membrane. The class given is tissue-based.

Chain of Mu-type opioid receptor (Cavia porcellus, UniProt P97266) (P97266 whole entry): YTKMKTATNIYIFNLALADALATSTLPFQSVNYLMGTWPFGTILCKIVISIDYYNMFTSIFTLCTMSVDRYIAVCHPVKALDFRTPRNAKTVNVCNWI
Chain of Mu-type opioid receptor (Rattus norvegicus, UniProt P33535) (P33535 whole entry): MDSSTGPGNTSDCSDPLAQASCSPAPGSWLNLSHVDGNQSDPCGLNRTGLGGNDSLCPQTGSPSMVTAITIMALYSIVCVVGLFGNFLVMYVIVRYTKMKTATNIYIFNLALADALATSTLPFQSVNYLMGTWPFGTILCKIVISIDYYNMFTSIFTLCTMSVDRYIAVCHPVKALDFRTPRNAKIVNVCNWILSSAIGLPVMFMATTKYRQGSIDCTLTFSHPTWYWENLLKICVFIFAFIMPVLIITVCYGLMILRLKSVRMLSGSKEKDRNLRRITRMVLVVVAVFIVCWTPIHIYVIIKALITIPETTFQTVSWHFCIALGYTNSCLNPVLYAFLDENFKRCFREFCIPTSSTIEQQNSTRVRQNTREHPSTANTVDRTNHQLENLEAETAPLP

Take `Cc1cc(O)cc(C)c1C[C@H](N)C(=O)N1Cc2ccccc2CC1C(=O)NCCNC(=O)[C@H](Cc1ccccc1)NC(=O)[C@H](Cc1ccccc1)NC(=O)[C@@H]1CCCN1C(=O)[C@@H](N)Cc1ccc(O)cc1` (stereo partly drawn): the Ratio Ki in the experiment listed under Rattus norvegicus [1] was determined as 1.41.

Take `Cc1cc(O)cc(C)c1C[C@H](N)C(=O)N1Cc2ccccc2C[C@H]1C(=O)NCCNC(=O)[C@H](Cc1ccccc1)NC(=O)[C@H](Cc1ccccc1)NC(=O)[C@@H]1CCCN1C(=O)[C@@H](N)Cc1ccc(O)cc1`: the 50% inhibitory concentration (IC50) (in general, the concentration that inhibits the measured activity by half) on Mu-type opioid receptor [2] is 25.1 nM. In addition, the inhibitory constant (Ki) (in general, the equilibrium dissociation constant of an inhibitor or competing ligand from its target) in experiment [3] was found to be 1.45 nM; at Mu-type opioid receptor [4], 1.03 nM.

On to `Cc1cc(O)cc(C)c1C[C@H](N)C(=O)N1Cc2ccccc2CC1C(=O)NCCN` (stereo partly drawn) (H-[Dmt]-[ξTic]-Ethylenediamine), for which, in the experiment filed under Rattus norvegicus [5], the Ratio Ki came to 3.36. In addition, the IC50 at Mu-type opioid receptor [2] turned out to be 286 nM. The Ki in experiment [3] is 1.81 nM; on Mu-type opioid receptor [4], 2.72 nM.
